# Assay results from ChEMBL document CHEMBL1128557, “Synthesis, antitumor activity, and chemical properties of silaplatin and related platinum (II) and platinum (IV) complexes derived from beta-silyl amines” (J Med Chem, 1995).
# Legend:
# [1] = system: Tumor Cell line; test: The compound was evaluated in vitro for the log10 molecular concentration that caused 50 % of 60 human tumor cell line kills; format: ADME, cell-based
# Procedure, shortened: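 Human tumor cell lines (leukemia, non-small-cell lung, ovarian, renal) were preincubated 24 h. Platinum complexes were then added as five 10-fold dilutions, 0.01–100 μM, for 48 h, followed by in situ fixation and staining, with solubilized stain read spectrophotometrically. Log LC50 (50% cell kill) was averaged across cell lines within one experiment.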
# [2] = system: Tumor Cell line; test: Evaluated in vitro for the log10 molecular concentration that caused 50 % inhibition of tumor growth of 60 human tumor cell lines; format: functional, cell-based
# Procedure, shortened: (§1)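 Cells preincubated 24 h, then exposed to the agent at five 10-fold dilutions (0.01–100 μM for the platinum complexes) for 48 h. Cells fixed in situ and stained; solubilized stain read spectrophotometrically. Panel of leukemia, non-small-cell lung, ovarian and renal lines. Log GI50 or TGI taken per cell line in one experiment, then averaged across lines.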
# [3] = system: Tumor Cell line; test: Evaluated in vitro for the log10 molecular concentration that caused […] tumor growth of 60 human tumor cell lines.; format: functional, cell-based; procedure, shortened: as §1
# [4] = system: Mus musculus; test: The compound was evaluated for the mean body weight change (BWC) in mice infected with cisplatin sensitive L1210 Leukemia (dose 10 mg/kg, ip),day 5; format: functional, organism-based; set-up: dose 10 mg/kg
# Procedure, shortened: (§2)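 CD2F1 mice implanted ip on day 0 with 10^5 L1210/0 (parent) leukemia cells, in groups of 6 or 10 (20 or 30 controls). Complexes given ip in saline plus Tween 80 on days 1, 5 and 9. BWC is the group mean weight change, day 5 minus day 1. MST is median survival and %ILS is calculated from MST, both from dying mice only, excluding day 30 survivors.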
# [5] = system: Mus musculus; test: The compound was evaluated for the median survival time (MST) in mice infected with cisplatin sensitive L1210 Leukemia (dose 40 mg/kg, ip), day 1; format: functional, organism-based; set-up: dose 40 mg/kg
# Procedure, shortened: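 On day 0, 10⁵ parent or cisplatin-resistant L1210 cells were implanted ip into CD2F1 mice, 6 or 10 per dose group (20 or 30 controls). Dosing was ip on days 1, 5 and 9 in saline plus Tween 80. Median survival time was taken from dying mice only, excluding day-30 survivors. Both sublines were tested concurrently.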
# [6] = system: Mus musculus; test: The compound was evaluated for the mean body weight change (BWC) in mice infected with cisplatin sensitive L1210 Leukemia (dose 80 mg/kg, ip),day 1; format: functional, organism-based; set-up: dose 80 mg/kg; procedure, shortened: as §2
# [7] = system: Mus musculus; test: The compound was evaluated for the mean body weight change (BWC) in mice infected with cisplatin sensitive L1210 Leukemia (dose 40 mg/kg, ip),day 1; format: functional, organism-based; set-up: dose 40 mg/kg; procedure, shortened: as §2
# [8] = system: Mus musculus; test: The compound was evaluated for the median survival time (MST) in mice infected with cisplatin sensitive L1210 Leukemia (dose 10 mg/kg, ip), day 1; format: functional, organism-based; set-up: dose 10 mg/kg; procedure, shortened: as §2
# [9] = system: Mus musculus; test: The compound was evaluated for the mean body weight change (BWC) in mice infected with cisplatin sensitive L1210 Leukemia (dose 20 mg/kg, ip),day 5; format: functional, organism-based; set-up: dose 20 mg/kg; procedure, shortened: as §2
# [10] = system: Mus musculus; test: The compound was evaluated for the median survival time (MST) in mice infected with cisplatin sensitive L1210 Leukemia (dose 10 mg/kg, ip), day 5; format: functional, organism-based; set-up: dose 10 mg/kg; procedure, shortened: as §2
# [11] = system: Mus musculus; test: The compound was evaluated for the mean body weight change (BWC) in mice infected with cisplatin sensitive L1210 Leukemia (dose 10 mg/kg, ip),day 1; format: functional, organism-based; set-up: dose 10 mg/kg; procedure, shortened: as §2
# [12] = system: Mus musculus; test: The compound was evaluated for the median survival time (MST) in mice infected with cisplatin sensitive L1210 Leukemia (dose 80 mg/kg, ip), day 1; format: functional, organism-based; set-up: dose 80 mg/kg; procedure, shortened: as §2
# [13] = system: Mus musculus; test: The compound was evaluated for the median survival time (MST) in mice infected with cisplatin sensitive L1210 Leukemia (dose 40 mg/kg, ip), day 5; format: functional, organism-based; set-up: dose 40 mg/kg; procedure, shortened: as §2
# [14] = system: Mus musculus; test: The compound was evaluated for the mean body weight change (BWC) in mice infected with cisplatin sensitive L1210 Leukemia (dose 80 mg/kg, ip),day 5; format: functional, organism-based; set-up: dose 80 mg/kg; procedure, shortened: as §2
# [15] = system: Mus musculus; test: The compound was evaluated for the median survival time (MST) in mice infected with cisplatin sensitive L1210 Leukemia (dose 20 mg/kg, ip), day 5; format: functional, organism-based; set-up: dose 20 mg/kg; procedure, shortened: as §2
# [16] = system: Mus musculus; test: The compound was evaluated for the median survival time (MST) in mice infected with cisplatin sensitive L1210 Leukemia (dose 80 mg/kg, ip), day 5; format: functional, organism-based; set-up: dose 80 mg/kg; procedure, shortened: as §2
# [17] = system: Mus musculus; test: The compound was evaluated for the mean body weight change (BWC) in mice infected with cisplatin sensitive L1210 Leukemia (dose 40 mg/kg, ip),day 5; format: functional, organism-based; set-up: dose 40 mg/kg; procedure, shortened: as §2
GI50 [2] [µM],Substance,Log LC50 [1],TGI [3] [µM],further results
–,[Bis(aminomethyl)dimethylsilane]dichloroplatinum (II),> -4.01,–,–
–,CARBOPLATIN,> -3.61,–,–
–,[Bis(aminomethyl)dimethylsilane]tetrachloroplatinum(IV) [listing 1 of 2 here],> -4.02,–,–
–,[Bis(aminomethyl)tetramethylenesilane]tetrachloropaltinum(IV) [listing 1 of 2 here],> -4,–,–
–,[Bis(aminomethyl)ethylmethylsilane]tetrachloroplatinum(IV),> -4.02,–,–
4.47,[Bis(aminomethyl)tetramethylenesilane]tetrachloropaltinum(IV) [listing 2 of 2 here],–,49,–
11.7,[Bis(aminomethyl)pentamethylenesilane]dichloropaltinum(II),–,67.6,–
4.79,[Bis(aminomethyl)dimethylsilane]tetrachloroplatinum(IV) [listing 2 of 2 here],–,41.7,BWC [4]: 0.1 g; MST [5]: 27 days; BWC [6]: -5 g; BWC [7]: -2.4 g; MST [8]: 18.5 days; BWC [9]: -0.6 g; MST [10]: 15 days; BWC [11]: 0 g; MST [12]: 8.3 days; MST [13]: 21 days; BWC [14]: -3.4 g; MST [15]: 19 days; MST [16]: 10 days; BWC [17]: -1.3 g
4.47,CISPLATIN,–,33.9,–
4.17,[Bis(aminomethyl)pentamethylenesilane]tetrachloropaltinum(IV) [listing 1 of 2 here],–,50.1,–
–,[Bis(aminomethyl)pentamethylenesilane]tetrachloropaltinum(IV) [listing 2 of 2 here],> -4.01,–,–
